Assay outcomes: PubChem, several laboratories
Shown are actives, neighbours in structure and some others; about 2.5% of the full set was active somewhere.
JMJD2C inh = inhibitors of human GASC-1 (JMJD2C) demethylase; inhibition, % at 2.35 µM; GST-JMJD2C(1-420) H3K9me3 demethylation, DELFIA europium; 330,000 compounds, 0.069% hits; Q9H3R0;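 active means more than half of a compound's replicate wells show inhibition beyond 50%, single wells judged on their own value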;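 further: signal counts dimethyl H3K9 product captured on neutravidin plate; 0% = median of DMSO wells and 100% = 0.3 times that DMSO median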
Target sequence (Q9H3R0 1-420 limits assumed): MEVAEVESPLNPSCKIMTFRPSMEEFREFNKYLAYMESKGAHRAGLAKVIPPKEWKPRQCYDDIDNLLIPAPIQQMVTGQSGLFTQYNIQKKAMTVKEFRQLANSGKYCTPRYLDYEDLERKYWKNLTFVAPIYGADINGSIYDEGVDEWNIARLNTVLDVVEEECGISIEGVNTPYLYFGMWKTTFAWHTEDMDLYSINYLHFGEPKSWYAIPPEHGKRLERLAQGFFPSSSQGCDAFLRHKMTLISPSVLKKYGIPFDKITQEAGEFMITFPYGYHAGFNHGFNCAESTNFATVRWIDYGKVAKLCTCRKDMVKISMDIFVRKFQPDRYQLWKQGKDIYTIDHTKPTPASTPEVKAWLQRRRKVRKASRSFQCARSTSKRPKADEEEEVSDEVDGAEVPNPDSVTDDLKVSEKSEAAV
NR2E3 ag-1 = activates human NR2E3 receptor; CHO-S Gal4-NCOR/VP16-NR2E3 two-hybrid, luciferase; inhibition of corepressor binding, % at 3.98 µM; 360,000 compounds, 0.35% hits;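 active means inhibition above the mean of all tested compounds plus 3 SD, cut at about 70% in these data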;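 further: 0% = DMSO with NR2E3 transfected cells and 100% = cells lacking NR2E3 construct; higher means lower luciferase signal from less NR2E3 corepressor binding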
ADAM17 inh = inhibits human ADAM17; recombinant ADAM17, EDANS/DABCYL FRET peptide cleavage; inhibition, % at 6.95 µM; 370,000 compounds, 0.83% hits;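 active means inhibition above the mean of compounds lying between control limits plus 3 SD, set per campaign, cut at about 8.5% in these data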;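 further: 0% = DMSO-only wells as the low control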
ADAM10 inh = inhibits human ADAM10; AID 720582; 370,000 compounds, 0.62% hits; recombinant ADAM10, EDANS/DABCYL FRET peptide cleavage, 3 h; inhibition, % at 7 µM;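 active means inhibition above a per-campaign cutoff equal to the mean of compounds falling between control-based bounds plus 3 SD, cut at about 20% in these data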;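 further: 0% = DMSO wells while the 100% control is not disclosed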
NR2E3 ag-2 = activates human photoreceptor nuclear receptor NR2E3; Q9Y5X4; GST-NR2E3/biotin-RetCOR TR-FRET, 1536-well; inhibition of corepressor binding, % at 4.78 µM; 320,000 compounds, 0.12% hits; AID 2300;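 active means percent inhibition above the cutoff of mean plus 3 SD of all tested compounds, set per screening campaign, cut at about 20% in these data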;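 further: 0% = DMSO wells and 100% = biotin wells as full block of FRET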
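System: GST-tagged NR2E3 plus biotinylated RetCOR corepressor; Amount: 1.35 nM GST-tagged NR2E3 final; Dosing: single nominal compound dose of 4.8 µM; Schedule: 5 h incubation at 4 °C; Technique: TR-FRET with europium anti-GST and streptavidin-D2, 340 nm excitation; Controls: biotin wells as high control, 0.6% DMSO wells as low control.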
KLK7 zymogen act = activates the human kallikrein-7 zymogen | P49862 | purified proKLK7, EDANS-DABCYL substrate fluorescence; 100% is mature enzyme control, 0% vehicle | activation, % at 7 µM | 370,000 compounds, 0.9% hits | AID 652039;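 active means activation above the mean of all tested compounds plus 3 SD, computed per campaign excluding outliers beyond control limits, cut at about 13% in these data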
Target sequence (P49862 whole entry, looked up): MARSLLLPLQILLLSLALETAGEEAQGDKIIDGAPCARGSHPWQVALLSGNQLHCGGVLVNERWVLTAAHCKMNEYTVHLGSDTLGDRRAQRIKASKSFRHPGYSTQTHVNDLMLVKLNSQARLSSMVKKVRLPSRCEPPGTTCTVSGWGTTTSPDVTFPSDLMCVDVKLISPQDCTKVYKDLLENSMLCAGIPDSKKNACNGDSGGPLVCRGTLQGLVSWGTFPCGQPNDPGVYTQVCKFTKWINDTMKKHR
ADAM10 ctr = inhibits human ADAM10 in ADAM17 exosite counter-screen | shares compounds with ADAM17 inh | recombinant ADAM10, EDANS/DABCYL FRET peptide cleavage, 3 h | inhibition, % at 6.95 µM | 2,900 compounds, 47% hits | AID 743256;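 active means mean inhibition over the triplicate runs exceeds the activity threshold set in the earlier primary screen, cut at about 20% in these data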;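 further: 0% = DMSO wells and 100% = marimastat wells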
ADAM17 confirm = confirmation of inhibitors of human ADAM17 | AID 743257 | recombinant ADAM17, EDANS/DABCYL QFRET peptide cleavage | shares compounds with ADAM17 inh | 2,900 compounds, 65% hits | inhibition, % at 6.95 µM;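 active means mean inhibition across replicates above the hit cutoff set in the primary screen, cut at about 8.5% in these data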;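 further: 0% = DMSO wells and 100% = marimastat wells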
Starred values were filed as active, the others as inactive; i = inactive; nt = no result given.

SMILES	JMJD2C inh	NR2E3 ag-1	ADAM17 inh	ADAM10 inh	NR2E3 ag-2	KLK7 zymogen act	ADAM10 ctr	ADAM17 confirm
Cc1cc(Cl)ccc1OCC(=O)N1CCCN(C(=O)COc2ccc(Cl)cc2C)CC1	-1	3	9.5*	14	2	0	26*	14*
COC(=O)C1(C(=O)OC)C/C=C\CN(S(=O)(=O)c2ccccc2[N+](=O)[O-])CC1	nt	-1	-2	-6	nt	0	nt	nt
CCOc1ccc(N=Nc2c(=O)[nH]n3c(=O)cc(C)[nH]c23)cc1	5	-62	10*	13	-14	0	15	12*
CCNC(=O)O/N=C(\C)c1sc(-c2ccc(Cl)cc2)nc1C	-4	-208	9.8*	12	-1	0	7	8
CSc1ccccc1OCc1cc(C(=O)NCCc2nc(C)cc(C)n2)no1	-6	-71	-6	1	nt	0	nt	nt
O=C(COC(=O)c1ccc2c(=O)n3c(nc2c1)CCC3)Nc1ccc(OC(F)F)cc1	30	-33	-9	-19	1	0	nt	nt
O=C(CC(Nc1ccccc1)C(=O)O)c1ccccc1 (stereo not drawn)	3	-103	-3	2	-3	1	nt	nt
Cc1ccc(S(=O)(=O)N2CCCCC2)cc1NC(=O)Cc1c[nH]c2ccccc12	-22	15	8.8*	4	1	-1	-2	1
Cc1cccc(Nc2nc(NCc3ccco3)nc(N)c2[N+](=O)[O-])c1	4	-17	-3	5	1	0	nt	nt
CC(=O)NN1C(=O)c2ccccc2NC1c1ccccc1O (stereo not drawn)	13	0	-261	i	0	-1	nt	nt
CC(C)c1cccc(-c2csc(C(C)(O)c3ccc(F)c(F)c3)n2)c1 (stereo not drawn)	nt	-9	7	0	nt	0	nt	nt
CCOc1cc(S(=O)(=O)n2nc(C)cc2C)ccc1Br	5	-73	6	8	0	-1	nt	nt
COc1ccc(CCNC(=O)CSc2nnc3ccccn23)cc1	11	14	-4	-6	5	1	nt	nt
COc1ccc(OC)c(NC(=O)c2cc3n(n2)C(C(F)(F)F)CC(c2ccc4c(c2)OCO4)N3)c1 (stereo not drawn)	-2	25	8	15	-2	-1	nt	nt
CN(C)S(=O)(=O)c1cccc(NC(=O)c2cccc(S(=O)(=O)N3CCc4ccccc43)c2)c1	nt	8	9.5*	12	1	-1	41*	22*
COc1ccc(OC)c(-c2csc(NC(=O)Cc3ccc(F)cc3)n2)c1	-11	-5	8.6*	10	6	0	32*	16*
N#Cc1cnn2c(-c3cccc(C(F)(F)F)c3)ccnc12	17	20	-106	-381	-1	9	nt	nt
Cc1csc2c(N3CCN(C(=O)Nc4ccccc4)CC3)ncnc12	-13	10	-4	-6	0	0	nt	nt
O=C(SCC(O)C(O)CS)c1cccs1 (stereo not drawn)	i	-1	43*	12	4	0	31*	64*
O=C(CNC(=O)/C(=C\c1ccc(Br)cc1)NC(=O)c1ccccc1)OCc1ccccc1	2	16	10*	12	2	1	22*	6
O=C(C1CC1)N1CCc2cc(Br)cc(S(=O)(=O)NCC3COc4ccccc4O3)c21 (stereo not drawn)	2	-20	-3	-2	0	0	nt	nt
CC1C(=O)N(Cc2cn(CCC3OCCO3)nn2)CCS(=O)(=O)N1Cc1ccc(-c2ccc(F)cc2)cc1 (stereo not drawn)	nt	-2	10*	-8	nt	1	4	2
COc1cccc(C(=O)N/N=C/c2ccc(OC3CSC3)cc2)c1	1	-3	9.2*	12	-2	1	-3	-1
Cc1cc(Br)c2nc(-c3ccccc3)c(Cc3cccc(Cl)c3)n2c1	nt	-12	4	7	nt	1	nt	nt
CS(=O)(=O)c1ccc(C(=O)Nc2cccc(-c3nc4ccccc4[nH]3)c2)cc1	-46	13	9.2*	6	-2	0	-13	-2
SMILES	JMJD2C inh	NR2E3 ag-1	ADAM17 inh	ADAM10 inh	NR2E3 ag-2	KLK7 zymogen act	ADAM10 ctr	ADAM17 confirm
C(=C\c1ccccc1)/CN1CCN(C(c2cccs2)c2nnnn2Cc2ccccc2)CC1 (stereo not drawn)	nt	-16	3	12	nt	0	nt	nt
COc1ccc(N=C2SC(CC(=O)Nc3ccc(F)cc3)C(=O)N2Cc2ccco2)cc1 (stereo not drawn)	4	-14	12*	15	1	1	18	13*
O=C(CCN1C(=O)/C(=C/c2ccccc2)SC1=S)Nc1ccccn1	12	-13	-4	0	1	-1	nt	nt
O=c1c2[nH]c3ccc(F)cc3c2nc2n1CCCS2	8	-18	-15	-39	3	0	nt	nt
O=C1NC[C@@H](CCCCN2C[C@H](Cc3ccc(O)cc3)N(Cc3ccccc3)C(=O)C2=O)N(CC2CCCCC2)C1=O	nt	-8	-2	-9	nt	0	nt	nt
COc1ccc(Cc2n[nH]c(=S)n2C)cc1Br	184	-6	-5	-3	0	0	nt	nt
O=C(CCn1c2c(c3ccccc31)CCCC2)NNC(=O)c1ccc([N+](=O)[O-])cc1	3	-7	11*	16	0	0	17	9.9*
COc1ccc(NS(=O)(=O)c2cc(OC)ccc2NC(=O)c2cc(C)oc2C)cc1	2	-101	8.8*	15	1	0	3	6
OC(CN1CCN(c2ncc(C(F)(F)F)cc2Cl)CC1)c1ccccc1 (stereo not drawn)	5	-3	10*	3	2	0	-7	-3
Cn1c(Cn2c3ccccc3c3ccccc32)n[nH]c1=S	6	-11	10*	17	2	0	12	7
CC(=O)Oc1ccc(-c2cc3ccccc3oc2=O)cc1	0	-87	-86	-221	5	-4	nt	nt
CCOC(=O)Cn1c(C(=O)OCC)cc2sccc21	-2	-10	9.2*	1	2	0	3	7
COc1cccc(CN2C(=O)[C@@H]3Cc4c([nH]c5ccccc45)C(C)(C)N3C2=O)c1	-3	32	8.7*	15	1	0	19	14*
Cc1ccc(O)c(-c2cc(C(=O)Nc3ccc(S(=O)(=O)N4CC(C)OC(C)C4)cc3)[nH]n2)c1 (stereo not drawn)	8	5	9.2*	16	2	0	17	9.4*
CCOC(=O)C1=CCN(S(=O)(=O)c2ccccc2C)C1c1ccccc1 (stereo not drawn)	nt	2	-1	-11	nt	0	nt	nt
